Screening results as filed in PubChem.
These entries were drawn from the full list.
E coli WT inh – growth inhibitors of wild type E. coli, primary screen, strain BW25113 wild type, absorbance readout | E. coli BW25113 growth inhibition, OD600 | inhibition, % at 10 µM | 20,000 tested, 0.05% active | AID 552, 2006; in the data active = inhibition above about 40%;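 also: bacteria exposed to compound for 20 hours at 37 °C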
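Material: bacterial strain in a whole-cell growth screen; Amount: inoculum from a 1:1000 dilution of a 1.5 h subculture; Buffer or medium: LB plus kanamycin 50 µg/mL; Dosing: one dose, 10 µM final; Times: compound exposure of 20 h at 37 °C; Measured by: absorbance at 615 nm as a measure of bacterial growth.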
Starred values were filed as active, the others as inactive.

SMILES	E coli WT inh
Cc1cc(NC(=O)CSc2n[nH]c(CC(C)C)n2)no1	-15
O=C1CC(NC23CC4CC(CC(C4)C2)C3)C(=O)N1c1ccc2c(c1)OCO2 (centres undefined)	-23
Cc1ccc(C(C)C)c(OCCn2c(=O)oc3ccccc32)c1	0
COc1ccc(OC)c(NS(=O)(=O)Cc2ccccc2)c1	7
CN1CCN(C(=O)CCC(=O)c2ccc(F)cc2)CC1	3
CN(C)CCCNc1cc(Cl)c(S(=O)(=O)N2CCCCC2)cc1C(=O)O	-11
CC(C)C(=O)Nc1cccc(NC(=O)CCN2C(=O)c3ccccc3S2(=O)=O)c1	-7
O=C(NCc1ccco1)C1(S(=O)(=O)c2ccc(Cl)cc2)CC1	-3
O=c1cc(CSc2nnnn2-c2ccccc2)[nH]c2[nH]n(-c3ccccc3)c(=O)c12	0
CCCCn1nnc(NC(=O)CC23CC4CC(CC(C4)C2)C3)n1	-14
O=C(CN1C(=O)CSc2ccccc21)Nc1ccccc1C(=O)N1CCOCC1	7
N#Cc1ccccc1NC(=O)c1ccc(-c2ccccc2Cl)o1	-15
